The source of these data is publication PMC2933508 (Cancer research, 2010).

The structures appear in SMILES notation. Where a SMILES comes first, the peptide text is derived from it. [ ]: non-standard residue; d: D form. The star is where a group is joined. NH(Colchicin-10-yl) = COc1cc2c(c(OC)c1OC)-c1ccc(N*)c(=O)cc1[C@@H](NC(C)=O)CC2; FITC = O=C1OC2(c3ccc(O)cc3Oc3cc(O)ccc32)c2ccc(NC(=S)*)cc21; hPhe = N[C@@H](CCc1ccccc1)C(=O)O; Cit = NC(=O)NCCC[C@H](N)C(=O)O; βAla = NCCC(=O)O

Data set [1] concerns HT1080 cells (MT1-MMP positive). Briefly: MTT chemosensitivity assay, HT1080 cells. Particulars: in vitro, MTT IC50 ratio. In kind it is cell-based, human. The procedure, abridged: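 HT1080 and MCF7 cells were grown in RPMI 1640 with 10% FBS, 1 mmol/L pyruvate and 2 mmol/L glutamine, at low passage. MTT assay: exposure to test conjugate (2.4 nmol/L–5 μmol/L), free metabolite (0.1 nmol/L–5 μmol/L) or DMSO for 24 or 96 h. Survival was read 96 h post-treatment and IC50 taken from survival curves; mean ± SD of 3 independent experiments.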

Data set [2] can be described thus: Pharmacokinetics and tissue distribution in HT1080 tumor-bearing mice. Type of data set: in vivo, mouse. The note with it: ICT2552 10.2 mg kg−1 i.p., 4 h post-administration. In outline:
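Mice bearing HT1080 tumours received i.p. test conjugate (150 mg kg⁻¹), free metabolite (10.2 mg kg⁻¹) or vehicle (10% DMSO/Arachis oil). Tumour, blood, liver, kidney, lung, heart and spleen were collected at set times. Plasma (5000 g, 10 min) was diluted 1:5 into methanol; tissues were snap-frozen and homogenized in ice-cold methanol. Supernatants went to LC-MS against agent-free plasma/tissue calibrators; 3 mice per time point.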

Data set [3] relates to HT1080 tumors. As to the kind of experiment: Antitumor activity, HT1080 xenograft, single agent. In kind it is in vivo, mouse. In outline:
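Female Balb/c nude mice (6–8 wk) carried s.c. HT1080 xenograft fragments (2–3 mm³) and were randomized at ~32 mm³. They got a single i.p. dose of test conjugate (37.5, 50, 62.5 or 75 mg kg⁻¹) or molar-equivalent free metabolite (7.5–15 mg kg⁻¹). Caliper volume ((a²×b)/2, normalized to day 0) and body weight were recorded daily for up to 64 days. Growth delay was the time to tumor-volume doubling relative to control. Mann-Whitney U test.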

The nature of data set [4]: ICT2588 metabolism ex vivo in MCF7 xenograft homogenate. In kind it is in vitro ADME. The note with it: human, other tissue homogenate, pH 7.6. In outline:
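Supernatants were run at 100 mg tissue per ml with test compound at 20 μmol/L final. Aliquots taken over 120 min were acetonitrile-precipitated and analysed by LC-MS: reverse-phase, 22.5–50% acetonitrile/0.05% TFA gradient over 30 min, parent quantified at 360 nm. Three independent experiments.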

Another data set relates to MCF7. Briefly: Intracellular fluorescence following treatment. Type of data set: cell-based, human. Particulars: in vitro.
For data set [5], the system named is HT1080 tumors. As to the kind of experiment: Vascular shutdown and tumor necrosis in HT1080 tumors. In kind it is in vivo, mouse. Particulars: 24 h after i.p. ICT2588 150 mg kg−1, HT1080 tumor-bearing mice, mean of 3 mice. In outline: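 Mice bearing HT1080 tumours got i.p. test conjugate (150 mg kg⁻¹), free metabolite (10.2 mg kg⁻¹) or vehicle (10% DMSO/Arachis oil). Functional tumour vasculature and hemorrhagic necrosis were assessed 24 h later; mean of 3 mice ± standard error.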

For the compound `COc1cc2c(c(OC)c1OC)-c1ccc(N)c(=O)cc1[C@@H](NC(C)=O)CC2` [ICT2552, azademethylcolchicine], in data set [1], the “chemosensitivity of HT1080 cells relative to MCF7 cells” value was “equally cytotoxic to HT1080 and MCF7 cells”. Besides, in data set [2], the “concentration of ICT2552 in plasma” value was “below the level of detection” and the “concentration of ICT2552 in tumor versus liver tissue” value was “not significantly different”. In addition, in the data set on HT1080 tumors [3] (ICT2552 15 mg kg−1 single i.p. dose (equimolar to ICT2588 75 mg kg−1)), the tumor growth delay is listed as 1.9 days. Also, in the data set with HT1080 tumors [3] (ICT2552 7.5, 10, 12.5 and 15 mg kg−1 i.p.), the “antitumor response compared with ICT2588 at equimolar doses” value is given as “significantly lower antitumor response”.

Broadly, the half-life is the time needed for the level to fall by half in the phase considered. Read a high half-life as slow decline. As to `COc1cc2c(c(OC)c1OC)-c1ccc(NC(=O)[C@H](Cc3ccc(O)cc3)NC(=O)[C@H](CC(C)C)NC(=O)[C@H](Cc3ccc(O)cc3)NC(=O)[C@H](CCc3ccccc3)NC(=O)CNC(=O)[C@H](CCCNC(N)=O)NC(=O)[C@H](CO)NC(=O)[C@H](CCCNC(=N)N)NC(=O)CCNC(=S)Nc3ccc4c(c3)C(=O)OC43c4ccc(O)cc4Oc4cc(O)ccc43)c(=O)cc1[C@@H](NC(C)=O)CC2` [ICT2588] ({FITC-βAla}-RS[Cit]G[hPhe]YLY-{NH(Colchicin-10-yl)}; N-terminus and C-terminus assumed), the half-life in data set [4] turned out to be 33.1 min. In addition, in the data set on MCF7, the “cell entry / intracellular fluorescence following treatment” value was “lack of observable intracellular fluorescence”. Also, the “chemosensitivity of HT1080 cells relative to MCF7 cells” value in data set [1] is “at least 10 fold”. Further, in the data set on HT1080 tumors [3] (ICT2588 75 mg kg−1 single i.p. dose, p<0.01), the tumor growth delay is recorded as 4.4 days. Also, the “loss in mouse bodyweight (maximum)” value in the data set on HT1080 tumors [3] (all doses of ICT2588 used (37.5-75 mg kg−1 i.p.), data not shown) is given as ≤ 6%. The “increase in hemorrhagic necrosis” value in the data set on HT1080 tumors [5] is 3 fold.
